Assay results pooled from the literature.
Lines come from different studies, so protocols differ.
Target: Protein kinase C epsilon type (PRKCE, Homo sapiens, UniProt Q02156)
One construct used (Q02156 1-737): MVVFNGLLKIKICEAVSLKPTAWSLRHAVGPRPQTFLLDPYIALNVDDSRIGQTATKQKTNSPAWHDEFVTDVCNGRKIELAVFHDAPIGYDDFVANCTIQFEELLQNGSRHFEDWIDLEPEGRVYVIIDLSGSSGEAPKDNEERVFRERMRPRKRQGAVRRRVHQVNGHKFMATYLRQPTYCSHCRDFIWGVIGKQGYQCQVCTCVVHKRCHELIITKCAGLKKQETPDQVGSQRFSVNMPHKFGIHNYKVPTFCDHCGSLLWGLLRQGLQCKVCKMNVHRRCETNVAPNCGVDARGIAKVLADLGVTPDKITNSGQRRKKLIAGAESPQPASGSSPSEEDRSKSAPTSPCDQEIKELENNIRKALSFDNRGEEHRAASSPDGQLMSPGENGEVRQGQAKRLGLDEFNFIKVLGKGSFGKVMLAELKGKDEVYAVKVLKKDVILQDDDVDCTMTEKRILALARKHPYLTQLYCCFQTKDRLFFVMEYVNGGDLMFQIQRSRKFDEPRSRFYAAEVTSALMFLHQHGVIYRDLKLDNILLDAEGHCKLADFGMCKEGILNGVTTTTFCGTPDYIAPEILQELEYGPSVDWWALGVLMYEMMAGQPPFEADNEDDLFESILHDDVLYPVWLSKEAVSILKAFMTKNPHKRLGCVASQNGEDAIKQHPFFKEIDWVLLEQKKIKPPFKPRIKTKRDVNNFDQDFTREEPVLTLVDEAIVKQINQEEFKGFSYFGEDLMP

| SMILES | assay | setting | remaining binding [%] |
| --- | --- | --- | --- |
| COc1ccc2c(O[C@@H]3C[C@H]4C(=O)N[C@]5(C(=O)O)CC5/C=C\CCCCC[C@H](NC(=O)OC5CCCC5)C(=O)N4C3)cc(-c3csc(NC(=O)C(C)C)n3)nc2c1C (some centres unmarked) | cell-free assay, competition with immobilised ligand | 1 µM | 58 |
| CC(C)(C)c1ccc(-c2nc(CBr)nn2-c2cccc(O)c2)cc1 | cell-free assay, competition with immobilised ligand | 10 µM | 73 |
| Cc1cnn2ncc(-c3ccnc(N(C)C)n3)c2c1 | binding | 1 µM | 100 |
| CNC(=O)[C@@H]1CC[C@@H](n2c(-c3ccc4cnccc4c3)nc3ccc(C(=O)NCc4cccc(C(N)=O)c4)cc32)C1 | binding, competition with immobilised ligand | 1 µM | 85 |
| CN(C(=O)c1ccccc1)c1cc(N(C)c2ccc3c(c2)CCc2ccc(C(=O)NCCN4CCOCC4)cc2C3=O)ccc1F | cell-free assay, competition with immobilised ligand | 1 µM | 87 |
| Cc1cnc(Nc2ccc(C(=O)N3CCC(N4CCCC4)CC3)cc2)nc1-c1cc2ccccc2s1 | binding, competition with immobilised ligand | 1 µM | 26 |
| C[C@@H]1CN(c2ccc3ncc(-c4ccc5[nH]nc(C6CC6)c5c4)n3n2)C[C@H](C)O1 | binding, competition with immobilised ligand | 50 nM | 86 |
| CN(C)c1nccc(-c2cnc3ncccn23)n1 | binding | 1 µM | 100 |
| CCN1CCN(Cc2ccc(C(=O)Nc3ccc(C)c(Oc4ccc5c(c4)CC(=O)N5)c3)cc2C(F)(F)F)CC1 | binding, competition with immobilised ligand | 1 µM | 100 |
| CCC(=N\O)/C(C)=C/c1ccc(F)cc1 | cell-free assay, competition with immobilised ligand | 1 µM | 76 |
| O=C(c1ccc(Nc2ncc(Cl)c(-c3cc4ccccc4s3)n2)cc1)N1CCC(N2CCCC2)CC1 | binding, competition with immobilised ligand | 1 µM | 50 |
| C=CC(=O)N1CCC(C(=O)NCC(=O)N2CCN(c3nc(-c4cnc(N)nc4C(F)F)nc(N4CCOCC4)n3)CC2)CC1 | binding, competition with immobilised ligand | 1 µM | 79 |
| N#Cc1ccccc1CSc1nnc2c(n1)[nH]c1ccccc12 | binding, competition with immobilised ligand | 10 µM | 100 |
| Cn1nc(C(=O)NCc2ccc(C(=O)O)cc2)cc1-c1ccc2[nH]ccc2c1 | cell-free assay, competition with immobilised ligand | 0.1 µM | 64 |
| O=C(NCCCN1CCOCC1)c1ccc(Nc2nccc(-c3cc4ccccc4s3)n2)cc1 | binding, competition with immobilised ligand | 1 µM | 71 |
| C[C@@H]1CCN(c2nccc(-c3cnn4ncccc34)n2)C1 | binding | 1 µM | 100 |
| COc1cc(-c2cn(C3CCc4c(F)cccc4N(CC(F)(F)F)C3=O)nn2)ccc1-n1cnc(C)c1 (centres unmarked) | cell-free assay, competition with immobilised ligand | 1 µM | 100 |
| O=C(Nc1c[nH]nc1C(=O)NC1CCNCC1)c1cc(F)cc(F)c1 | binding, competition with immobilised ligand | 1 µM | 70 |
| N[C@@H]1CCN(c2nccc(-c3cnn4ncccc34)n2)C1 | binding | 1 µM | 97 |
| CN(c1ccnc(CNc2nc(Nc3ccc4c(c3)CC(=O)N4)ncc2C(F)(F)F)n1)S(C)(=O)=O | cell-free assay, competition with immobilised ligand | 1 µM | 50 |
| COc1ccnn2ncc(-c3ccnc(N(C)C)n3)c12 | binding | 1 µM | 100 |
| COc1cnc(Nc2cccc(S(N)(=O)=O)c2)nc1N1CCN(c2ccccc2)C(=O)C1 | binding, competition with immobilised ligand | 1 µM | 100 |
| CSc1cccnc1N1CCN(Cc2nc3ccccc3[nH]2)CC1 | cell-free assay, competition with immobilised ligand | 1 µM | 77 |
| CN(CCCC(F)(F)F)c1nccc(-c2cnn3ncccc23)n1 | binding | 1 µM | 82 |
| CS(=O)(=O)N1CCCC(NC(=O)[C@H](CCC2CCCCC2)NC(=O)c2ccc(CNc3ncnc4c3nnn4-c3ccccc3)cc2)C1 (some centres unmarked) | cell-free assay, competition with immobilised ligand | 0.1 µM | 63 |
| CN(C)c1nccc(-c2cnn3ncccc23)n1 | binding | 1 µM | 100 |
